Assay outcomes deposited in PubChem by Broad Institute.
Rows were chosen to be rich in hits. Some 2.3% of all compounds tested hit in one or more screens of this group.
PAX8 inh HTS – inhibitors of PAX8-driven TPO luciferase reporter, primary screen, RMG-I cells, single concentration. inhibition, % at 12.6 µM. AID 652154, 2013. 1.2% of 360,000 active. SteadyGlo, 24 h;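 active means mean replicate inhibition at least 60% with every replicate also reaching 60%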;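 further: luciferase light reporting Pax8 driven TPO promoter activity; plate controls were median of neutral control wells for no effect and mitoxantrone controls for full effect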
Env fusion inh – inhibitors of HIV-1 Env-driven cell-cell fusion, primary screen, HeLa-JRFL effector, CEM21 target cells, luciferase | inhibition, % at 12.3 µM | 1.1% of 360,000 active;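 active means mean replicate inhibition score of at least 50 and every replicate individually at or above 50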;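 further: 0% = plate neutral controls and 100% = maraviroc near 300 nM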
EWS-Fli inh – EWS/Fli-driven NR0B1 reporter inhibitors, primary screen, A673 cells, NR0B1 luciferase, luminescence, MLPCN library. inhibition, % at 12.6 µM. 0.67% of 350,000 active. viability-normalised. AID 651661, 2012;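 active means mean inhibition of at least 50% after viability correction, with every replicate also passing that limit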;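 further: firefly luciferase signal divided by Alamar Blue viability fluorescence both relative to DMSO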
F508del corr – F508del CFTR correction, initial screen, CFBE line, single point. CFBE cells, YFP halide quenching; stimulated with forskolin plus potentiator P3; % fluorescence drop versus neutral controls. activity (quench increase), % at 7.58 µM. 0.36% of 350,000 active;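 active means mean added fluorescence quench of at least 8% versus neutral control, with both replicates also reaching 8%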;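 further: cells transiently co-express mutant CFTR-F508del with the halide-sensitive YFP; corrector assay measuring rescue of mutant channel to the surface after 24 h compound exposure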
PGC1a acetyl inh – inhibitors of PGC1a acetylation signal, primary screen, cell-based, U2OS, AlphaScreen, inhibitor mode. AlphaScreen anti-acetyl-lysine; with virally co-expressed GCN5 acetyltransferase. inhibition, % at 15.6 µM. 0.17% of 350,000 active. AID 651687, 2012;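 active means every replicate shows inhibition of at least 40%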;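 further: 0% = neutral control wells and 100% = positive control wells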
FN deposit inh – inhibitors of fibronectin matrix deposition, primary screen, AH1F cells, Alexa488-fibronectin fluorescence, plate reader; AH1F fibroblasts, overnight; inhibition, % at 12.6 µM; 0.086% of 350,000 active; AID 743247, 2014;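 active means mean inhibition across replicates of 30% or more, regardless of how many single replicates reach that level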;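 further: positive control wells lacked labelled fibronectin entirely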
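Schedule: 1 h cell adhesion before compound, then overnight fibronectin incubation; test system: AH1F fibroblast monolayer depositing Alexa488-labelled fibronectin into matrix; quantity: 10000 AH1F cells per well; probe or stimulus: fluorescent fibronectin at 24 nM final; signal: fluorescence, ex 485 nm, em 525 nm; evaluation: percent inhibition as loss of matrix-bound fibronectin fluorescence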
Numbers without * were called inactive; [ ] = another dose, or the depositor's remark.

How did O=C(N[C@@H]1CC[C@H](CC(=O)N2CCOCC2)O[C@H]1CO)c1ccccn1 do in these assays?
F508del corr: -2; PGC1a acetyl inh: -8

How did COc1cccc(C(=O)Nc2ccc3c(c2)OC[C@@H](C)N(CC2CC2)C[C@H](C)[C@@H](OC)CN(C)C3=O)c1 do in these assays?
EWS-Fli inh: 5; F508del corr: 3; PGC1a acetyl inh: 14; FN deposit inh: -2

Results for C[C@@H]1CN([C@@H](C)CO)C(=O)c2cc(-c3cccc(F)c3)cnc2O[C@@H]1CN(C)C ?
Env fusion inh: 2[16.7 µM]; EWS-Fli inh: -11; F508del corr: 1; PGC1a acetyl inh: 13; FN deposit inh: 5

How did C[C@H]1CN([C@@H](C)CO)S(=O)(=O)c2ccc(-c3ccncc3)cc2O[C@@H]1CN(C)Cc1ccc(Oc2ccccc2)cc1 do in these assays?
Env fusion inh: 33[16.7 µM]; EWS-Fli inh: 29; F508del corr: 3; PGC1a acetyl inh: 5; FN deposit inh: -8

What do the screens show for `O=C1/C(=C/c2ccc3c(c2)OCO3)SC(=S)N1CCC(=O)N(CCO)c1ccccc1`?
PAX8 inh HTS: 15; Env fusion inh: -18; EWS-Fli inh: 4; F508del corr: 1; FN deposit inh: -4

What do the screens show for `COC(=O)c1cc(S(=O)(=O)N2CCOCC2)c(Cl)cc1N1CCOCC1`?
Env fusion inh: 29; PGC1a acetyl inh: 7

What do the screens show for `C[C@@H]1CCCCO[C@@H](CN(C)S(=O)(=O)c2ccccc2)[C@H](C)CN([C@H](C)CO)C(=O)c2cc(NC(=O)Nc3ccc(F)cc3)ccc2O1`?
PAX8 inh HTS: 73*; Env fusion inh: 35[16.7 µM]; EWS-Fli inh: 16; F508del corr: 1; PGC1a acetyl inh: -4

Results for COc1ccc(N2CC(C(=O)N/N=C/c3ccc([N+](=O)[O-])cc3)CC2=O)cc1 (stereo not drawn) ?
PAX8 inh HTS: 8; Env fusion inh: -4; EWS-Fli inh: 17; F508del corr: -1; FN deposit inh: 1

What do the screens show for `O=C(NCCOc1ccccc1)c1cc([N+](=O)[O-])ccc1N1CCOCC1`?
PAX8 inh HTS: 18; Env fusion inh: 2; EWS-Fli inh: 58*; F508del corr: 12*; PGC1a acetyl inh: 8; FN deposit inh: -22

How did O=C(c1ccc2c(c1)OCO2)N1CC(=O)N2[C@H](CO)[C@@H](c3ccc(C#CCC4CCCC4)cc3)[C@H]2C1 do in these assays?
PAX8 inh HTS: 43; EWS-Fli inh: 1; F508del corr: 2; PGC1a acetyl inh: -7

What do the screens show for `Cc1ccc(S(=O)(=O)N2CCC(=O)N(CCOCc3ccc(C(F)(F)F)cc3)CC2)cc1`?
PAX8 inh HTS: 15; Env fusion inh: 69*; EWS-Fli inh: 26; F508del corr: 2; FN deposit inh: 17

What do the screens show for `CCCC#Cc1ccc2c(c1)O[C@@H](CN(C)C(=O)c1cnccn1)[C@@H](C)CN([C@H](C)CO)S2(=O)=O`?
Env fusion inh: -8[16.7 µM]; EWS-Fli inh: -2; F508del corr: 4; PGC1a acetyl inh: -10; FN deposit inh: 2

What do the screens show for `O=C(N[C@H]1CC[C@H](CCn2cc(-c3ccccc3)nn2)O[C@H]1CO)c1ccccc1F`?
PAX8 inh HTS: 29; Env fusion inh: 20[16.7 µM]; EWS-Fli inh: 32; F508del corr: 3; PGC1a acetyl inh: -6; FN deposit inh: -4

How did C[C@@H]1CN([C@H](C)CO)C(=O)c2cc(N(C)C)ccc2O[C@@H](C)CCCCO[C@H]1CN(C)C(=O)Nc1ccc2c(c1)OCO2 do in these assays?
PAX8 inh HTS: 4; Env fusion inh: 4[16.7 µM]; EWS-Fli inh: -4; F508del corr: -1; PGC1a acetyl inh: -18

How did COc1ccc(NC(=S)NCCCN2CCN(C3CCCCC3)CC2)cc1 do in these assays?
PAX8 inh HTS: 16; Env fusion inh: 63*; EWS-Fli inh: -2; F508del corr: -1; PGC1a acetyl inh: -12; FN deposit inh: 2

How did Cc1cccc(N=C2NN=C(c3ccc4c(c3)OCCO4)CS2)c1 do in these assays?
EWS-Fli inh: 10; F508del corr: 2; PGC1a acetyl inh: -8

What do the screens show for `C[C@@H]1CN(C)C(=O)Cc2cc(N)ccc2O[C@H]1CN(C)C`?
FN deposit inh: -5

What do the screens show for `C[C@@H]1CCCCO[C@H](CN(C)C(=O)Nc2ccc(C(F)(F)F)cc2)[C@@H](C)CN([C@H](C)CO)C(=O)c2cc(NS(=O)(=O)c3ccccc3)ccc2O1`?
PAX8 inh HTS: 7; Env fusion inh: -29[16.7 µM]; EWS-Fli inh: 3; F508del corr: 1; PGC1a acetyl inh: 0; FN deposit inh: 4

How did Cc1ccc(S(=O)(=O)N(C)C[C@H]2OCCCC[C@H](C)Oc3ccc(NS(=O)(=O)c4cccs4)cc3C(=O)N([C@H](C)CO)C[C@@H]2C)cc1 do in these assays?
PAX8 inh HTS: 72*; Env fusion inh: -30[16.7 µM]; EWS-Fli inh: 1; F508del corr: -3; PGC1a acetyl inh: -9; FN deposit inh: -2

How did CCOc1ccc(NC(=O)CN(c2ccc([N+](=O)[O-])cc2)S(=O)(=O)c2ccccc2)cc1 do in these assays?
PAX8 inh HTS: 35; Env fusion inh: -66; EWS-Fli inh: 42; F508del corr: 15*; FN deposit inh: 4

Results for CC(=O)N(C)C[C@H]1Oc2cc(C#CCC(C)C)ccc2S(=O)(=O)N([C@H](C)CO)C[C@@H]1C ?
Env fusion inh: -25[16.7 µM]; EWS-Fli inh: 0; F508del corr: 3; PGC1a acetyl inh: 5; FN deposit inh: -21

Results for CCN1/C(=C/c2cccc[n+]2C)Sc2ccc(OC)cc21 ?
PAX8 inh HTS: 71*; Env fusion inh: 20; EWS-Fli inh: 38; F508del corr: 2; FN deposit inh: -6

How did CNC(=O)C[C@@H]1CC[C@H]2[C@@H](COc3ccc(NC(=O)Nc4cccc(F)c4)cc3C(=O)N2C)O1 do in these assays?
PAX8 inh HTS: -10; Env fusion inh: -25[16.7 µM]; EWS-Fli inh: 0; F508del corr: 1; PGC1a acetyl inh: 7; FN deposit inh: 3

How did O=C1CC(Sc2nnc(-c3ccccc3)o2)C(=O)N1c1ccccc1 (stereo not drawn) do in these assays?
PAX8 inh HTS: 72*; Env fusion inh: -48; PGC1a acetyl inh: -5; FN deposit inh: 9

Results for C=CCn1c(C)cc(C2=NNC(=NC(C)(C)C)SC2)c1C ?
PAX8 inh HTS: 13; Env fusion inh: 13; EWS-Fli inh: 60*; FN deposit inh: 3

Results for Cc1ccc(NC(=O)Cc2nc(-c3c[nH]c(C(=O)N4CCCC4)c3)cs2)c(C)c1 ?
PAX8 inh HTS: 13; Env fusion inh: -2; EWS-Fli inh: 15; F508del corr: 8.8*; PGC1a acetyl inh: -14; FN deposit inh: -16

What do the screens show for `COc1ccc(-c2cccc(-c3cc(=O)oc4cc(OC)c(OC)c(OC)c34)c2)cc1`?
PAX8 inh HTS: 12; Env fusion inh: 50*; EWS-Fli inh: 5; F508del corr: -1; PGC1a acetyl inh: -6
